Assay results from ChEMBL document CHEMBL3232831, “Synthetic indole and melatonin derivatives exhibit antimalarial activity on the cell cycle of the human malaria parasite Plasmodium falciparum” (Eur J Med Chem, 2014).

What was measured:
Plasmodium falciparum [1] = assay: Antiplasmodial activity against Plasmodium falciparum 3D7 infected in erythrocytes assessed as parasitemia level at 500 nM after 48 hrs by YOYO-1 staining-based flow cytometry relative to control; format: functional
In short: (§1)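 P. falciparum 3D7 in O+ human erythrocytes, RPMI-1640 with 10% O+ human serum, 92% N2/5% CO2/3% O2. Infected cells exposed 48 h at a single concentration. Then fixed in 2% paraformaldehyde/PBS for 24 h, permeabilized with 0.1% Triton X-100 and stained with 5 nM YOYO-1 for 30 min at 37 °C. Read on 10⁵ cells by flow cytometry. Parasitemia expressed versus solvent control; ≥3 independent experiments, one-way ANOVA with Dunnett's test.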

Plasmodium falciparum [2] = assay: Antiplasmodial activity against asynchronous culture of Plasmodium falciparum 3D7 infected in erythrocytes assessed as reduction of melatonin-induced increase in parasitemia level at 500 nM after 48 hrs by YOYO-1 staining-based flow cytometry (reference value: 23.5 +/- 6.8 %); format: functional; parameters: scale not given: the % may be the effect or the level left
Plasmodium falciparum [3] = assay: Antiplasmodial activity against ring stage synchronized Plasmodium falciparum 3D7 infected in erythrocytes assessed as parasitemia level after 48 hrs by flow cytometry relative to control; format: functional, organism-based; conditions: 3D7, 48 h
In short: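 3D7 culture was synchronized (Lambros) and infected erythrocytes were dosed at ring stage with 10 concentrations from 5 nM to 100 μM for 48 h. Parasitemia was read by YOYO-1 flow cytometry as in the single-dose assay. IC50 was obtained from sigmoid dose–response fits; ≥3 independent experiments.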

Plasmodium falciparum [4] = assay: Antiplasmodial activity against Plasmodium falciparum 3D7 infected in erythrocytes assessed as parasitemia level at 100 nM after 48 hrs by YOYO-1 staining-based flow cytometry relative to control; format: functional; in short: as §1

Compound	Activity (Plasmodium falciparum [1]) [%]	Activity (Plasmodium falciparum [2]) [%]	IC50 (Plasmodium falciparum [3]) [µM]	Activity (Plasmodium falciparum [4]) [%]
CCCC(=O)NCCc1c[nH]c2ccc(OC)cc12	8	8.8	19.2	–
CCCCCC(=O)NCCc1c[nH]c2ccccc12	6	6.9	–	–
COC(=O)NCCc1c[nH]c2ccccc12	11.7	10.9	–	–
CCCCCC(=O)NCCc1c[nH]c2ccc(OC)cc12	7.8	8.6	19.1	–
COc1ccc2[nH]cc(CCNC(=O)c3ccccc3)c2c1	10.8	9.1	2.93	–
COC(=O)NCCc1c[nH]c2ccc(OC)cc12	10	14.5	–	–
CCCC(=O)NCCc1c[nH]c2ccccc12	9.2	11	–	–
COc1ccc2[nH]cc(CCN)c2c1 [5-METHOXYTRYPTAMINE]	19.7	14.1	–	–
C[C@H]1Cc2c([nH]c3cc(Cl)c(F)cc23)[C@@]2(N1)C(=O)Nc1ccc(Cl)cc12 [CIPARGAMIN]	–	–	0.01	–
COc1ccc2[nH]cc(CCNC(C)=O)c2c1 [MELATONIN]	–	23.5	–	21.9
CC(=O)NCCc1c[nH]c2ccccc12 [NB-ACETYLTRYPTAMINE]	12.9	11.3	–	–
